The values that follow come from ChEMBL document CHEMBL1122379, “Design of anticandidal agents: synthesis and biological properties of analogues of polyoxin L” (J Med Chem, 1983).

The subject of experiment [1] is Candida albicans. Briefly: Minimum effective concentration is the lowest concentration at which some (5%) morphologically abnormal cells were observed under microscopic examination. Type of experiment: functional. Particulars: read-out: MEC. The gist of the method:
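C. albicans H-317 (clinical isolate) grown at 37 °C in yeast nitrogen base with 0.5% isoleucine and 5.0% glucose, harvested at early log phase, washed. Twofold serial dilutions in yeast nitrogen base, 1×10^6 cells/mL per well, 48 h at 37 °C in humid chamber with slight agitation; wells examined microscopically for lowest concentration giving ~5% abnormal cells.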

Experiment [2] deals with Candida albicans. Briefly: (§1) Concentration at which 50% of the cells incubated, were not able to form colonies when replated. Type of experiment: functional. The gist of the method: (§2)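 C. albicans H-317 grown at 37 °C with stirring in yeast nitrogen base with 0.5% isoleucine and 5.0% glucose, harvested at early log phase. Cells were exposed at 1×10^6 cells/mL to twofold serial drug dilutions and incubated 48 h at 37 °C in a humid chamber. Wells were plated on potato dextrose agar for 2 days at 37 °C. Viability was taken as colonies versus hemocytometer counts.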

Experiment [3] addresses Chitin synthase 1 (Candida albicans) (UniProt P23316). Briefly: Inhibitory activity against chitin synthetase from Candida albicans H-317. Type of experiment: functional. Summed up: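 Mixed membrane fraction of C. albicans H-317 (5.17 mg protein/mL stock), trypsin-activated 10 min at 37 °C with ATP in imidazole buffer pH 6.5; trypsin inhibitor, GlcNAc and UDP-[14C]GlcNAc then added with inhibitor at 10^-3 to 10^-6 M. Aliquots taken at 5–60 min, acid/ethanol-precipitated chitin filtered and scintillation-counted; ID50 = concentration giving half of initial velocity from dose-response curves.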

Experiment [4] has as its system Candida albicans. The experiment is described as §1. Type of experiment: ADME, organism-based. As to conditions: read-out: Viability. Summed up: as §2

Bounds are passed on as bounds.

Chain of Chitin synthase 1 (Candida albicans) (P23316 whole entry, looked up): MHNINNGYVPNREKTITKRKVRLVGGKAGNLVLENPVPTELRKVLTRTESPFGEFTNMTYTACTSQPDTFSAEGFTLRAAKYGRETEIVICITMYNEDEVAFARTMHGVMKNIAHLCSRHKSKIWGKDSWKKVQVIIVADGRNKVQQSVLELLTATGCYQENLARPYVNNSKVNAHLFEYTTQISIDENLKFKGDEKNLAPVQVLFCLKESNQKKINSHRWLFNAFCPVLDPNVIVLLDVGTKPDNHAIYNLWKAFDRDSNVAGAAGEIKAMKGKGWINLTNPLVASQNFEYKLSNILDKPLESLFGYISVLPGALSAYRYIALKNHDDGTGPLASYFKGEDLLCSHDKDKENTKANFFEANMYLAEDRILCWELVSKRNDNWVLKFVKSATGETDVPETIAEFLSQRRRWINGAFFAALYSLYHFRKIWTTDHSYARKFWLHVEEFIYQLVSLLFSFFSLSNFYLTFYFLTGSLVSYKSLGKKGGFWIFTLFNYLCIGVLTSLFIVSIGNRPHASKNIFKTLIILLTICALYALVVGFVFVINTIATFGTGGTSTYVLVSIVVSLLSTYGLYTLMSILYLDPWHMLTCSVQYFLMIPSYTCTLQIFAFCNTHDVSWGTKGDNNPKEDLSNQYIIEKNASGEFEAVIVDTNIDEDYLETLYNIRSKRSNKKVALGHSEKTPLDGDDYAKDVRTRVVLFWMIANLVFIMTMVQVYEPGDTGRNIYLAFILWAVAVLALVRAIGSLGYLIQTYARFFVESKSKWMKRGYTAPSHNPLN

On to `NC(=O)OCC(O)C(O)C(N)C(=O)NC(C(=O)O)[C@H]1O[C@@H](n2cc(C(=O)O)c(=O)[nH]c2=O)[C@H](O)[C@@H]1O` (some centres undefined), for which the minimal effective concentration in the experiment on Candida albicans [1] turned out to be 2 µM. The same molecule gave a Viability in the experiment on Candida albicans [2] of 1 mM. The molecule also registered an ID50 in experiment [3] of 1.8 µM.

For `N[C@@H](Cc1c[nH]c2ccccc12)C(=O)NC(C(=O)O)[C@H]1O[C@@H](n2ccc(=O)[nH]c2=O)[C@H](O)[C@@H]1O` (some centres undefined), the minimal effective concentration in the experiment on Candida albicans [1] is 130 µM. Moreover, the Viability with Candida albicans [2] is over 8 mM. Besides, the ID50 in experiment [3] amounted to 1.7 µM.

Consider `NC(CCc1ccccc1)C(=O)NC(C(=O)O)[C@H]1O[C@@H](n2ccc(=O)[nH]c2=O)[C@H](O)[C@@H]1O` (some centres undefined), for which the minimal effective concentration in the experiment on Candida albicans [1] amounted to 60 µM. For the same molecule, the Viability with Candida albicans [2] was over 8 mM. This molecule came in with an ID50 in experiment [3] of 3.8 µM.

On to `NC(C(=O)O)[C@H]1O[C@@H](n2ccc(=O)[nH]c2=O)[C@H](O)[C@@H]1O` (some centres undefined), for which, in the experiment with Candida albicans [1], the minimal effective concentration amounted to 8000 µM. In addition, the Viability with Candida albicans [2] is listed as over 8 mM. Besides, in experiment [3], the ID50 is over 100 µM.

For `NC(=O)NCCCC(N)C(=O)N[C@@H](C(=O)O)[C@H]1O[C@@H](n2ccc(=O)[nH]c2=O)[C@H](O)[C@@H]1O` (some centres undefined), the minimal effective concentration in the experiment on Candida albicans [1] is 500 µM. Moreover, in the experiment with Candida albicans [2], the Viability is listed as over 8 mM. This molecule returned an ID50 in experiment [3] of 68 µM.

On to `NC(Cc1ccc(O)cc1)C(=O)NC(C(=O)O)[C@H]1O[C@@H](n2ccc(=O)[nH]c2=O)[C@H](O)[C@@H]1O` (some centres undefined), for which the minimal effective concentration in the experiment with Candida albicans [1] is 8000 µM. Moreover, the LC50 in the experiment on Candida albicans [4] is over 8000 µM. The ID50 in experiment [3] is 4.9 µM.

As for `CCCCC(N)C(=O)NC(C(=O)O)[C@H]1O[C@@H](n2ccc(=O)[nH]c2=O)[C@H](O)[C@@H]1O` (some centres undefined), the minimal effective concentration in the experiment on Candida albicans [1] turned out to be 170 µM. Moreover, the Viability in the experiment on Candida albicans [2] amounted to 4 mM. This molecule also yielded an ID50 in experiment [3] of 14 µM.

As for `NC(Cc1ccc(Oc2ccc(O)cc2)cc1)C(=O)NC(C(=O)O)[C@H]1O[C@@H](n2ccc(=O)[nH]c2=O)[C@H](O)[C@@H]1O` (some centres undefined), the minimal effective concentration in the experiment with Candida albicans [1] turned out to be 2000 µM. The molecule also came in with a Viability with Candida albicans [2] of 4 mM. In experiment [3], this molecule displayed an ID50 of 16 µM.
